Results from different studies.
Compare with care: the assays were run in different laboratories.
MAOA: Amine oxidase [flavin-containing] A (MAOA, Homo sapiens, UniProt P21397)
rep papain-like protease: Replicase polyprotein 1ab, papain-like protease (rep, Severe acute respiratory syndrome coronavirus 2, UniProt P0DTD1)
rep helicase: Replicase polyprotein 1ab, helicase (rep, Severe acute respiratory syndrome coronavirus 2, UniProt P0DTD1)
ADRA1A: Alpha-1A adrenergic receptor (ADRA1A, Homo sapiens, UniProt P35348)

Structure (SMILES)	target	read-out	action	method	quantity	result
C#CCN(C)CCCCCCCCOc1cccc(CN(C)c2c3c(nc4ccc(F)cc24)CCCC3)c1	MAOA	enzyme activity	inhibitor	fluorescence	IC50	61.3 µM
Brc1ccc2c(c1)C(c1ccccn1)=NCc1c(-c3cnco3)ncn1-2	Translocator protein (Tspo, Rattus norvegicus, UniProt P16257)	ligand displacement		radioligand	Ki	0.331 µM
CCCNC(=O)[C@H]1O[C@@H]1C(=O)N[C@H](C(=O)N1CCC[C@H]1C(=O)O)[C@@H](C)CC	rep papain-like protease	enzyme activity	inhibitor	FRET	IC50	170 µM
COc1ccc2cc1Oc1ccc(cc1)C[C@H]1c3c(cc4c(c3Oc3cc5c(cc3OC)CCN(C)[C@@H]5C2)OCO4)CCN1C	rep helicase	enzyme activity	inhibitor		IC50	4.5 µM
COC(=O)c1cc(N(C)C(=O)c2ccn3ncc(-c4ccc(C(=O)O)cc4)c3c2)ccc1Cl	ADRA1A	cell-free assay			IC50	> 30 µM
C#CCN(C)CCOc1cccc(CN(C)c2c3c(nc4ccccc24)CCCC3)c1	MAOA	enzyme activity	inhibitor	fluorescence	IC50	10.3 µM
CCC(C(=O)Nc1cc(NC2CCOC2)ccc1C)n1cc(Cl)cc2nc(SCc3ccc(F)cc3)nc1-2 (stereo not shown)	rep papain-like protease	enzyme activity	inhibitor		IC50	0.169 µM
CNC(=O)c1ccc(-c2cnn3ccc(C(=O)N(C)c4ccc(Cl)c(C(=O)OC)c4)cc23)cc1	ADRA1A	cell-free assay			IC50	> 30 µM
CSCCNc1nc(SCCC(F)(F)F)nc2c1ncn2[C@@H]1O[C@H](COP(=O)(O)OP(=O)(O)C(Cl)(Cl)P(=O)(O)O)[C@@H](O)[C@H]1O	rep helicase	enzyme activity	inhibitor		IC50	> 100 µM
CCC(C(=O)Nc1cc(NC2COC2)ccc1C)n1cc(F)cc2nc(SCc3ccc(F)cc3)nc1-2 (stereo not shown)	rep papain-like protease	enzyme activity	inhibitor		IC50	0.436 µM
Cc1cc(Nc2ncc(Cl)c(Nc3ccccc3S(=O)(=O)C(C)C)n2)c(OC(C)C)cc1C1CCNCC1	rep papain-like protease	enzyme activity	inhibitor	FRET	IC50	19.5 µM
CCCC(C(=O)Nc1cc(NC2CNC2)ccc1C)n1cccc2nc(SCc3ccc(F)cc3)nc1-2 (stereo not shown)	rep papain-like protease	enzyme activity	inhibitor		IC50	1.48 µM
C#CCN(C)CCCCCCOc1cccc(CN(C)c2c3c(nc4ccc(C)cc24)CCCC3)c1	MAOA	enzyme activity	inhibitor	fluorescence	IC50	4.87 µM
